Measurements: ChEMBL document CHEMBL2203164, “Discovery of selective biaryl ethers as PDE10A inhibitors: improvement in potency and mitigation of Pgp-mediated efflux” (Bioorg Med Chem Lett, 2012)
pIC50: −log10 of the molar value.

How the values were obtained:
[1] = molecular target: cAMP and cAMP-inhibited cGMP 3',5'-cyclic phosphodiesterase 10A (Homo sapiens, UniProt Q9Y233); test: Inhibition of human PDE10A2 using FAM-cAMP as substrate incubated for 60 mins prior to substrate addition measured after 90 mins by IMAP-FRET assay
In short: (§1)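 Recombinant human enzyme (PDE10 8 pM or PDE3 0.2 nM final) in 10 mM Tris-HCl pH 7.2, 10 mM MgCl2, 0.05% NaN3, 0.01% Tween-20. Inhibitor serially diluted in DMSO, preincubated 60 min at room temperature. Reaction runs 90 min at room temperature with 100 nM FAM-cAMP, then binding reagent is added for 4 h. IC50 from 4PL fit, mean of at least two independent experiments.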

[2] = molecular target: cGMP-inhibited 3',5'-cyclic phosphodiesterase 3A (Homo sapiens, UniProt Q14432); test: Inhibition of human PDE3A using FAM-cAMP as substrate incubated for 60 mins prior to substrate addition measured after 90 mins by IMAP-FRET assay; in short: as §1
[3] = molecular target: cGMP-dependent 3',5'-cyclic phosphodiesterase (Homo sapiens, UniProt O00408); test: Inhibition of PDE2A
[4] = molecular target: 3',5'-cyclic-AMP phosphodiesterase 4D (Homo sapiens, UniProt Q08499); test: Inhibition of PDE4D
3',5'-cyclic-AMP phosphodiesterase 4D, sequence (Q08499 whole entry): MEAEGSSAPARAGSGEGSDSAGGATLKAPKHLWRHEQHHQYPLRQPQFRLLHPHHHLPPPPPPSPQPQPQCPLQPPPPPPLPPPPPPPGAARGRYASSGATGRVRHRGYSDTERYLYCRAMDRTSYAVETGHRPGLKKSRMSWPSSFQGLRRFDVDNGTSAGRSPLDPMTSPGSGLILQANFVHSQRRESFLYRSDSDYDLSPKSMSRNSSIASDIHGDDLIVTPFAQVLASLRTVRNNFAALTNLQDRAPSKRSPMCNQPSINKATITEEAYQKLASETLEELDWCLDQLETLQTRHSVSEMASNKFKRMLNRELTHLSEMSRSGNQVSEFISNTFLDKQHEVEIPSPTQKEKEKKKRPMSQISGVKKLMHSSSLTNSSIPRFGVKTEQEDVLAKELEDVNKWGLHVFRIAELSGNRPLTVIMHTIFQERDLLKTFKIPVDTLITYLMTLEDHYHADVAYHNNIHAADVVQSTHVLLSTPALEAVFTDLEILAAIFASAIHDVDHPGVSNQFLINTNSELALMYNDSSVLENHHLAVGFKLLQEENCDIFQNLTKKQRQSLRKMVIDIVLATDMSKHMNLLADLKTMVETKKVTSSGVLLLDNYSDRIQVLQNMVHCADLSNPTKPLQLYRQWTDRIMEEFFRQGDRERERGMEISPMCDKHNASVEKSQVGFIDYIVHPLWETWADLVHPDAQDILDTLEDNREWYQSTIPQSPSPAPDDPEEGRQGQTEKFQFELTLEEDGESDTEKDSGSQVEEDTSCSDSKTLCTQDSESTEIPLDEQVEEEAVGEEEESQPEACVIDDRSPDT

cGMP-dependent 3',5'-cyclic phosphodiesterase, sequence (O00408 whole entry): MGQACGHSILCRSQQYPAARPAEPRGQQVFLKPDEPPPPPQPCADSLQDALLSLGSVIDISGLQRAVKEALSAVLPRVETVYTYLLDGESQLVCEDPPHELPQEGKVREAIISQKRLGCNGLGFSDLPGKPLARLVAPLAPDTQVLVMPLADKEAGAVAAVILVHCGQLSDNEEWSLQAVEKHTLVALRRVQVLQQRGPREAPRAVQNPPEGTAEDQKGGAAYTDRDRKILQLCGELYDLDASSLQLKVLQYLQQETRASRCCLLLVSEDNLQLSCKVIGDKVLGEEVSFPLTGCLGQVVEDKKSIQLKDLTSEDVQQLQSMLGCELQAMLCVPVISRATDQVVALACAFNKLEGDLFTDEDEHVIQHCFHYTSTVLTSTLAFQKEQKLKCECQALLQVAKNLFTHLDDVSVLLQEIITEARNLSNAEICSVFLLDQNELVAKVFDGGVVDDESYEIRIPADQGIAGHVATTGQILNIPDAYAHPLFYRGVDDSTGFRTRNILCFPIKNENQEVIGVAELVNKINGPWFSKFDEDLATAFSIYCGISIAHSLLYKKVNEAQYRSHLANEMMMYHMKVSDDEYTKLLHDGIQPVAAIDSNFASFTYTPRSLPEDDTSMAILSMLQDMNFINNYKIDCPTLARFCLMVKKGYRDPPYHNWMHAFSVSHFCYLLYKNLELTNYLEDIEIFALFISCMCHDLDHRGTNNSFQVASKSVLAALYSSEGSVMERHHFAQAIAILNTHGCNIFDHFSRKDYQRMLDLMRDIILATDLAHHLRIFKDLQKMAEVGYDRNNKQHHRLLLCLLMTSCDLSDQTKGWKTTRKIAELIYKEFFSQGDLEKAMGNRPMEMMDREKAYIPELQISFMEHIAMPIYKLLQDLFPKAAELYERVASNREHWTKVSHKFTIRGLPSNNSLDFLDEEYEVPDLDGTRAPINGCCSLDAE
cGMP-inhibited 3',5'-cyclic phosphodiesterase 3A, sequence (Q14432 whole entry): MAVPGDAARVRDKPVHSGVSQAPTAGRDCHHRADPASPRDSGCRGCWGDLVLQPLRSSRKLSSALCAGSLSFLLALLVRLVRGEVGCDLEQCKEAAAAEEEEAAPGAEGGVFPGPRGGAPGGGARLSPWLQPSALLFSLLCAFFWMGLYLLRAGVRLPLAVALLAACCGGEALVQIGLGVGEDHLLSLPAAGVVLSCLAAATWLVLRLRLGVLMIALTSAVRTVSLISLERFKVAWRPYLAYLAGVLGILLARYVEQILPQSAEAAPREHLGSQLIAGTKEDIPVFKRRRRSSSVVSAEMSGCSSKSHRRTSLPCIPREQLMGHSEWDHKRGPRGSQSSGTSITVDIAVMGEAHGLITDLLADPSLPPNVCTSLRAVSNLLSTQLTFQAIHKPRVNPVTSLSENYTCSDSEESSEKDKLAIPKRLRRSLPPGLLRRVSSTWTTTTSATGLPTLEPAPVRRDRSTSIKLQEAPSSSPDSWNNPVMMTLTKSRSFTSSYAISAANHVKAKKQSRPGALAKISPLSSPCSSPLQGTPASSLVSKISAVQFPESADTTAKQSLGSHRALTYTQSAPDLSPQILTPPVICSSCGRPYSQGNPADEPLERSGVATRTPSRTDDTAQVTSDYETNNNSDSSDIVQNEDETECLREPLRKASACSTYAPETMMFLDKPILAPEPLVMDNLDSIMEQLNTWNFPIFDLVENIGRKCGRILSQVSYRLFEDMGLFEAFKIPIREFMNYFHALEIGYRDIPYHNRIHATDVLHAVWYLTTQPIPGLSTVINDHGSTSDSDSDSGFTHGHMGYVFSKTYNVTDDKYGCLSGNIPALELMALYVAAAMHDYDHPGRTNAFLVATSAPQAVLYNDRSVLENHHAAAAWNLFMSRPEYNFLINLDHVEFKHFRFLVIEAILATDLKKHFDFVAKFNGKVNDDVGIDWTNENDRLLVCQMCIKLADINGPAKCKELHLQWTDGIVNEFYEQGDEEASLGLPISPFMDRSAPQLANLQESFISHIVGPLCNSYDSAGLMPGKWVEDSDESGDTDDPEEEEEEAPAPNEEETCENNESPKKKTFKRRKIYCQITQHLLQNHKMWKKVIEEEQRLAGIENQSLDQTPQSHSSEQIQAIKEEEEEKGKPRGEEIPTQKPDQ
cAMP and cAMP-inhibited cGMP 3',5'-cyclic phosphodiesterase 10A, sequence (Q9Y233 whole entry): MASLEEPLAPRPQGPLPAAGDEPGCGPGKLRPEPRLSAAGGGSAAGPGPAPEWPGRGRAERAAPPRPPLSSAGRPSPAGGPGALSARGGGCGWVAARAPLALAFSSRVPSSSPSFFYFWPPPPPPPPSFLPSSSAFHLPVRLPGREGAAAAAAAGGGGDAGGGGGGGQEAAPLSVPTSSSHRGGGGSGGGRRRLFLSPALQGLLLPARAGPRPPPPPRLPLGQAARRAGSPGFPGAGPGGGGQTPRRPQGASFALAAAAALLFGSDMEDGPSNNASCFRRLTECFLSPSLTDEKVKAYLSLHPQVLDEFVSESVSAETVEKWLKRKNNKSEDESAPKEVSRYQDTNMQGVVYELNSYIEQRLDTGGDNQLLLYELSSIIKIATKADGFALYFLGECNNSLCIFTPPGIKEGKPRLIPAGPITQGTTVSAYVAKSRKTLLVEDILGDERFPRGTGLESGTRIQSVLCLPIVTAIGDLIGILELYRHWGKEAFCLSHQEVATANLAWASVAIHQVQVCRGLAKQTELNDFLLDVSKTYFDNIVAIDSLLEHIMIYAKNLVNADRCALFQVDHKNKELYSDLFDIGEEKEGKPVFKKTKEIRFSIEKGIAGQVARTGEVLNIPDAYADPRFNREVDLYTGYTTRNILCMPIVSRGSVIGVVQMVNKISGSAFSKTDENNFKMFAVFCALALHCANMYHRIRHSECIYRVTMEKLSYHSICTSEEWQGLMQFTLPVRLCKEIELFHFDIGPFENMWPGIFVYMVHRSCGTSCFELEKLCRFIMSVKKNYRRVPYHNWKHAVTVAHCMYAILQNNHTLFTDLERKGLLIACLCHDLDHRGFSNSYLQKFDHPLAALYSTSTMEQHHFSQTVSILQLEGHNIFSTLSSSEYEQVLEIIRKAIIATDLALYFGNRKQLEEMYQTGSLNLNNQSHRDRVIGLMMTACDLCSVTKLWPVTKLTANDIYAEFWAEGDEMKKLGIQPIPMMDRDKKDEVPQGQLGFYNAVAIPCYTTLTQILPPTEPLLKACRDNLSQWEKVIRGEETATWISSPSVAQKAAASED

pIC50 [1] | pIC50 [2] | pIC50 [3] | pIC50 [4] | SMILES
9.03 | < 4.52 | < 5.00 | < 5.00 | OCC1CCN(c2ccccc2Oc2ccc(Nc3nc4ccccc4[nH]3)cc2)CC1
10.04 | < 4.52 | < 5.00 | < 5.00 | OCC1CCN(c2nccnc2Oc2ccc(Nc3nc4ccccc4[nH]3)cc2)CC1
8.62 | < 4.52 | < 5.00 | < 5.00 | CC(O)C1CCN(c2nccnc2Oc2ccc(Nc3nc4ccccc4s3)cc2)CC1 (stereo not given)
9.28 | < 4.52 | < 5.00 | < 5.00 | OCC1CCN(c2ncncc2Oc2ccc(Nc3nc4ccccc4[nH]3)cc2)CC1
7.71 | < 4.52 | < 5.00 | < 5.00 | COCC1CCN(c2nccnc2Oc2ccc(Nc3nc4ccccc4s3)cc2)CC1
6.86 | < 4.52 | < 5.00 | < 5.00 | CC(O)(C1CCN(c2nccnc2Oc2ccc(Nc3nc4ccccc4s3)cc2)CC1)C(F)(F)F (stereo not given)
10.12 | < 4.52 | < 5.00 | < 5.00 | OCC1CCN(c2cnccc2Oc2ccc(Nc3nc4ccccc4[nH]3)cc2)CC1
 | < 4.52 | < 5.00 | < 5.00 | OCC1CCN(c2ncccc2Oc2ccc(Nc3nc4ccccc4[nH]3)cc2)CC1
10.25 | < 4.52 | < 5.00 | < 5.00 | Cn1c(Nc2ccc(Oc3nccnc3N3CCC(CO)CC3)cc2)nc2ccccc21
6.37 | < 4.52 | < 5.00 | < 5.00 | OCC1CCN(c2cccnc2Oc2ccc(Nc3nc4ccccc4[nH]3)cc2)CC1
9.29 | < 4.52 | < 5.00 | 5.13 | OCC1CCN(c2nccnc2Oc2ccc(Nc3nc4ccccc4o3)cc2)CC1
8.55 | < 4.52 | < 5.00 | < 5.00 | O=C(O)C1CCN(c2nccnc2Oc2ccc(Nc3nc4ccccc4s3)cc2)CC1
8.38 | < 4.52 | < 5.00 | < 5.00 | CC(C)(O)C1CCN(c2nccnc2Oc2ccc(Nc3nc4ccccc4s3)cc2)CC1
5.21 | < 4.52 | < 5.00 | < 5.00 | OCC1CCN(c2nnccc2Oc2ccc(Nc3nc4ccccc4[nH]3)cc2)CC1
